Data: ChEMBL document CHEMBL3351380, “Antioxidant and antimicrobial studies on fused-ring pyrazolones and isoxazolones” (Bioorg Med Chem, 2014)
In brackets after ≈: the same amount, converted by molar mass. Activity calls are given as the source filed them. No cut-off for these calls is given here.

system: Pseudomonas aeruginosa; assay: Antimicrobial activity against Pseudomonas aeruginosa NCIMB 8295 by agar well diffusion method; assay type: functional; details: not given

Row | Molecule | MIC
1 | COc1ccc(C2=CC3=NOC(=O)C3C(c3cccc([N+](=O)[O-])c3)C2)c(OC)c1 (stereo not given) | inactive
2 | O=C1NN=C2C=C(c3ccc(Br)cc3)CC(c3cccc([N+](=O)[O-])c3)C12 (stereo not given) | inactive
3 | COc1ccc(C2=CC3=NOC(=O)C3C(c3cccc([N+](=O)[O-])c3)C2)cc1 (stereo not given) | inactive
4 | GENTAMICIN | < 0.02 µg/mL

system: Escherichia coli; assay: Antimicrobial activity against Escherichia coli ATCC 8739 by agar well diffusion method; assay type: functional; details: not given

Row | Molecule | MIC
5 | COc1ccc(C2=CC3=NOC(=O)C3C(c3cccc([N+](=O)[O-])c3)C2)c(OC)c1 (stereo not given) | inactive
6 | O=C1NN=C2C=C(c3ccc(Br)cc3)CC(c3cccc([N+](=O)[O-])c3)C12 (stereo not given) | inactive
7 | COc1ccc(C2=CC3=NOC(=O)C3C(c3cccc([N+](=O)[O-])c3)C2)cc1 (stereo not given) | inactive
8 | GENTAMICIN | < 0.02 µg/mL

system: not listed separately; assay: Antioxidant activity assessed as DPPH radical scavenging activity after 30 mins by spectrophotometry; assay type: physicochemical; details: not given
Summary of the method: (§1)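 DPPH (0.51 mM in methanol) was mixed 1:1 by volume with the compound at several concentrations (100, 50, 25 … µg/mL range). Absorbance was read against a control, and % inhibition = (A0−As)/A0 ×100. Readings were taken at 30 min and 3 h, with ascorbic acid as the reference. Triplicate measurements.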

Row | Molecule | IC50 [µg/mL]
9 | COc1ccc(C2=CC3=NOC(=O)C3C(c3cccc([N+](=O)[O-])c3)C2)c(OC)c1 (stereo not given) | 275 (≈ 697 µM)
10 | O=C1NN=C2C=C(c3ccc(Br)cc3)CC(c3cccc([N+](=O)[O-])c3)C12 (stereo not given) | 103.6 (≈ 251 µM)
11 | COc1ccc(C2=CC3=NOC(=O)C3C(c3cccc([N+](=O)[O-])c3)C2)cc1 (stereo not given) | 258.75 (≈ 710 µM)
12 | O=C(/C=C/c1cccc([N+](=O)[O-])c1)c1cccs1 | 112.29 (≈ 433 µM)
13 | O=C(/C=C/c1cccc([N+](=O)[O-])c1)c1ccccc1 | 165.21 (≈ 652 µM)
14 | COc1ccc(C(=O)/C=C/c2cccc([N+](=O)[O-])c2)c(OC)c1 | 133.57 (≈ 426 µM)
15 | O=C1O[C@H]([C@@H](O)CO)C(O)=C1O [ASCORBIC ACID] | 37.78 (≈ 215 µM)
16 | COc1ccc(C(=O)/C=C/c2cccc([N+](=O)[O-])c2)cc1 | 135.27 (≈ 478 µM)
17 | O=C(/C=C/c1cccc([N+](=O)[O-])c1)c1ccc(O)cc1 | 92.75 (≈ 344 µM)
18 | O=C(/C=C/c1cccc([N+](=O)[O-])c1)c1ccc(Br)cc1 | 170 (≈ 512 µM)

system: Bacillus subtilis; assay: Antimicrobial activity against Bacillus subtilis NCIB 3610 assessed as zone of inhibition at 100 ug/ml by agar well diffusion method; assay type: functional; details: subsp. subtilis str. NCIB 3610
Summary of the method: (§2)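 For the agar well diffusion screen, samples at 100 µg/mL were made from a stock of 10 mg in 1 mL EtOH diluted 1:1 (v/v) with Mueller-Hinton medium. The zone of inhibition was scored as 5–10 mm poor, 10–15 moderate, 15–20 good and 20–25 very good. Gentamycin and nystatin were the reference drugs. Strains were confirmed at the University of Botswana microbiology laboratory.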

Row | Molecule | Activity
19 | COc1ccc(C2=CC3=NOC(=O)C3C(c3cccc([N+](=O)[O-])c3)C2)c(OC)c1 (stereo not given) | inactive

same assay, conditions: subsp. subtilis str. NCIB 3610, read-out: IZ

Row | Molecule | zone of inhibition at 100 µg/mL [mm]
20 | O=C1NN=C2C=C(c3ccc(Br)cc3)CC(c3cccc([N+](=O)[O-])c3)C12 (stereo not given) | 13
21 | COc1ccc(C2=CC3=NOC(=O)C3C(c3cccc([N+](=O)[O-])c3)C2)cc1 (stereo not given) | 12

system: Staphylococcus aureus; assay: Antimicrobial activity against Staphylococcus aureus ATCC 25923 by agar well diffusion method; assay type: functional; details: not given

Row | Molecule | MIC
22 | COc1ccc(C2=CC3=NOC(=O)C3C(c3cccc([N+](=O)[O-])c3)C2)c(OC)c1 (stereo not given) | inactive
23 | O=C1NN=C2C=C(c3ccc(Br)cc3)CC(c3cccc([N+](=O)[O-])c3)C12 (stereo not given) | 2.5 µg/mL (≈ 6.06 µM)
24 | COc1ccc(C2=CC3=NOC(=O)C3C(c3cccc([N+](=O)[O-])c3)C2)cc1 (stereo not given) | inactive
25 | GENTAMICIN | < 0.02 µg/mL

system: Candida albicans; assay: Antifungal activity against Candida albicans by agar well diffusion method; assay type: functional; details: not given

Row | Molecule | MIC
26 | NYSTATIN | < 0.02 µg/mL
27 | COc1ccc(C2=CC3=NOC(=O)C3C(c3cccc([N+](=O)[O-])c3)C2)c(OC)c1 (stereo not given) | inactive
28 | O=C1NN=C2C=C(c3ccc(Br)cc3)CC(c3cccc([N+](=O)[O-])c3)C12 (stereo not given) | 2.5 µg/mL (≈ 6.06 µM)
29 | COc1ccc(C2=CC3=NOC(=O)C3C(c3cccc([N+](=O)[O-])c3)C2)cc1 (stereo not given) | inactive

system: Pseudomonas aeruginosa; assay: Antimicrobial activity against Pseudomonas aeruginosa NCIMB 8295 assessed as zone of inhibition at 100 ug/ml by agar well diffusion method; assay type: functional; details: not given; summary of the method: as §2

Row | Molecule | Activity
30 | COc1ccc(C2=CC3=NOC(=O)C3C(c3cccc([N+](=O)[O-])c3)C2)c(OC)c1 (stereo not given) | inactive
31 | O=C1NN=C2C=C(c3ccc(Br)cc3)CC(c3cccc([N+](=O)[O-])c3)C12 (stereo not given) | inactive
32 | COc1ccc(C2=CC3=NOC(=O)C3C(c3cccc([N+](=O)[O-])c3)C2)cc1 (stereo not given) | inactive

system: Staphylococcus aureus; assay: Antimicrobial activity against Staphylococcus aureus ATCC 25923 assessed as zone of inhibition at 100 ug/ml by agar well diffusion method; assay type: functional; details: not given; summary of the method: as §2

Row | Molecule | Activity
33 | COc1ccc(C2=CC3=NOC(=O)C3C(c3cccc([N+](=O)[O-])c3)C2)c(OC)c1 (stereo not given) | inactive
34 | COc1ccc(C2=CC3=NOC(=O)C3C(c3cccc([N+](=O)[O-])c3)C2)cc1 (stereo not given) | inactive

same assay, conditions: read-out: IZ

Row | Molecule | zone of inhibition at 100 µg/mL [mm]
35 | O=C1NN=C2C=C(c3ccc(Br)cc3)CC(c3cccc([N+](=O)[O-])c3)C12 (stereo not given) | 13

system: Escherichia coli; assay: Antimicrobial activity against Escherichia coli ATCC 8739 assessed as zone of inhibition at 100 ug/ml by agar well diffusion method; assay type: functional; details: not given; summary of the method: as §2

Row | Molecule | Activity
36 | COc1ccc(C2=CC3=NOC(=O)C3C(c3cccc([N+](=O)[O-])c3)C2)c(OC)c1 (stereo not given) | inactive
37 | O=C1NN=C2C=C(c3ccc(Br)cc3)CC(c3cccc([N+](=O)[O-])c3)C12 (stereo not given) | inactive
38 | COc1ccc(C2=CC3=NOC(=O)C3C(c3cccc([N+](=O)[O-])c3)C2)cc1 (stereo not given) | inactive

system: Candida albicans; assay: Antifungal activity against Candida albicans assessed as zone of inhibition at 100 ug/ml by agar well diffusion method; assay type: functional; details: not given; summary of the method: as §2

Row | Molecule | Activity
39 | COc1ccc(C2=CC3=NOC(=O)C3C(c3cccc([N+](=O)[O-])c3)C2)c(OC)c1 (stereo not given) | inactive
40 | COc1ccc(C2=CC3=NOC(=O)C3C(c3cccc([N+](=O)[O-])c3)C2)cc1 (stereo not given) | inactive

same assay, conditions: read-out: IZ

Row | Molecule | zone of inhibition at 100 µg/mL [mm]
41 | O=C1NN=C2C=C(c3ccc(Br)cc3)CC(c3cccc([N+](=O)[O-])c3)C12 (stereo not given) | 10

system: not listed separately; assay: Metal chelating activity of the compound assessed as formation of iron complex after 20 mins by spectrophotometry; assay type: physicochemical; details: not given
Summary of the method: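 Fe2+ chelation was measured by disruption of the o-phenanthroline–Fe2+ complex. O-phenanthroline (0.05% in methanol) and FeCl2 (0.1%) were mixed with the sample at various concentrations and held at room temperature for 20 min, then read at 510 nm. EDTA was the standard chelator. % chelation = (Acontrol−Asample)/Acontrol ×100, and IC50 came from plots of % chelation versus concentration. Triplicates.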

Row | Molecule | IC50 [µg/mL]
42 | COc1ccc(C2=CC3=NOC(=O)C3C(c3cccc([N+](=O)[O-])c3)C2)c(OC)c1 (stereo not given) | 746.04 (≈ 1890 µM)
43 | O=C1NN=C2C=C(c3ccc(Br)cc3)CC(c3cccc([N+](=O)[O-])c3)C12 (stereo not given) | 106.36 (≈ 258 µM)
44 | COc1ccc(C2=CC3=NOC(=O)C3C(c3cccc([N+](=O)[O-])c3)C2)cc1 (stereo not given) | 704.31 (≈ 1930 µM)
45 | O=C(/C=C/c1cccc([N+](=O)[O-])c1)c1cccs1 | 1029.41 (≈ 3970 µM)
46 | O=C(/C=C/c1cccc([N+](=O)[O-])c1)c1ccccc1 | 104.76 (≈ 414 µM)
47 | COc1ccc(C(=O)/C=C/c2cccc([N+](=O)[O-])c2)c(OC)c1 | 95.13 (≈ 304 µM)
48 | COc1ccc(C(=O)/C=C/c2cccc([N+](=O)[O-])c2)cc1 | 97.32 (≈ 344 µM)
49 | O=C(/C=C/c1cccc([N+](=O)[O-])c1)c1ccc(O)cc1 | 84.09 (≈ 312 µM)
50 | O=C(/C=C/c1cccc([N+](=O)[O-])c1)c1ccc(Br)cc1 | 202.56 (≈ 610 µM)
51 | O=C(O)CN(CCN(CC(=O)O)CC(=O)O)CC(=O)O [EDETIC ACID] | 50.98 (≈ 174 µM)

system: Bacillus subtilis; assay: Antimicrobial activity against Bacillus subtilis NCIB 3610 by agar well diffusion method; assay type: functional; details: subsp. subtilis str. NCIB 3610

Row | Molecule | MIC
52 | COc1ccc(C2=CC3=NOC(=O)C3C(c3cccc([N+](=O)[O-])c3)C2)c(OC)c1 (stereo not given) | inactive
53 | O=C1NN=C2C=C(c3ccc(Br)cc3)CC(c3cccc([N+](=O)[O-])c3)C12 (stereo not given) | 2.5 µg/mL (≈ 6.06 µM)
54 | COc1ccc(C2=CC3=NOC(=O)C3C(c3cccc([N+](=O)[O-])c3)C2)cc1 (stereo not given) | 2.5 µg/mL (≈ 6.86 µM)
55 | GENTAMICIN | < 0.02 µg/mL

system: not listed separately; assay: Antioxidant activity assessed as DPPH radical scavenging activity after 3 hrs by spectrophotometry; assay type: physicochemical; details: not given; summary of the method: as §1

Row | Molecule | IC50 [µg/mL]
56 | COc1ccc(C2=CC3=NOC(=O)C3C(c3cccc([N+](=O)[O-])c3)C2)c(OC)c1 (stereo not given) | 140.02 (≈ 355 µM)
57 | O=C1NN=C2C=C(c3ccc(Br)cc3)CC(c3cccc([N+](=O)[O-])c3)C12 (stereo not given) | 77.89 (≈ 189 µM)
58 | COc1ccc(C2=CC3=NOC(=O)C3C(c3cccc([N+](=O)[O-])c3)C2)cc1 (stereo not given) | 118.69 (≈ 326 µM)
59 | O=C(/C=C/c1cccc([N+](=O)[O-])c1)c1cccs1 | 90.73 (≈ 350 µM)
60 | O=C(/C=C/c1cccc([N+](=O)[O-])c1)c1ccccc1 | 112.5 (≈ 444 µM)
61 | COc1ccc(C(=O)/C=C/c2cccc([N+](=O)[O-])c2)c(OC)c1 | 96.22 (≈ 307 µM)
62 | O=C1O[C@H]([C@@H](O)CO)C(O)=C1O [ASCORBIC ACID] | 25.26 (≈ 143 µM)
63 | COc1ccc(C(=O)/C=C/c2cccc([N+](=O)[O-])c2)cc1 | 92.46 (≈ 326 µM)
64 | O=C(/C=C/c1cccc([N+](=O)[O-])c1)c1ccc(O)cc1 | 40.67 (≈ 151 µM)
65 | O=C(/C=C/c1cccc([N+](=O)[O-])c1)c1ccc(Br)cc1 | 122.8 (≈ 370 µM)
